ChEMBL document CHEMBL1140227, “Histone deacetylase inhibitors through click chemistry” (J Med Chem, 2008)

Columns and labels:
Assay type in all cases: functional
HCT-116 = test: Growth inhibition of human HCT116 cells at 10 uM relative to control; conditions: values are per cent of control
How it was run: (§1)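 Single-dose preliminary screen in the NCI human cancer cell line panel, run by the NIH. Percent inhibition of cell line growth was calculated by comparison with untreated samples.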

NCI-H226 = test: Growth inhibition of human NCI-H226 cells at 10 uM relative to control; conditions: values are per cent of control; how it was run: as §1
OVCAR-8 = test: Growth inhibition of human OVCAR8 cells at 10 uM relative to control; conditions: values are per cent of control; how it was run: as §1
SF-295 = test: Growth inhibition of human SF295 cells at 10 uM relative to control; conditions: values are per cent of control; how it was run: as §1
OVCAR-4 = test: Growth inhibition of human OVCAR4 cells at 10 uM relative to control; conditions: values are per cent of control; how it was run: as §1
OVCAR-5 = test: Growth inhibition of human OVCAR5 cells at 10 uM relative to control; conditions: values are per cent of control; how it was run: as §1
A498 = test: Growth inhibition of human A498 cells at 10 uM relative to control; conditions: values are per cent of control; how it was run: as §1
cells [1] = conditions: Homo sapiens, Cancer cell lines
cells [2] = conditions: Homo sapiens, Cancer cell lines; remark: listed apart in the source
HCC 2998 = test: Growth inhibition of human HCC2998 cells at 10 uM relative to control; conditions: values are per cent of control; how it was run: as §1
BT-549 = test: Growth inhibition of human BT549 cells at 10 uM relative to control; conditions: values are per cent of control; how it was run: as §1
SNB-19 = test: Growth inhibition of human SNB19 cells at 10 uM relative to control; conditions: values are per cent of control; how it was run: as §1
HT-29 = test: Growth inhibition of human HT-29 cells at 10 uM relative to control; conditions: values are per cent of control; how it was run: as §1
MDA-MB-231 = test: Growth inhibition of human MDA-MB-231 cells at 10 uM relative to control; conditions: values are per cent of control; how it was run: as §1
EKVX = test: Growth inhibition of human EKVX cells at 10 uM relative to control; conditions: values are per cent of control; how it was run: as §1
ACHN = test: Growth inhibition of human ACHN cells at 10 uM relative to control; conditions: values are per cent of control; how it was run: as §1
SW-620 = test: Growth inhibition of human SW620 cells at 10 uM relative to control; conditions: values are per cent of control
How it was run: (§2)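 Single-dose NCI human tumour cell line screen, run by the NIH. Percent inhibition of cell line growth was calculated by comparison with untreated samples.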

SK-MEL-2 = test: Growth inhibition of human SK-MEL-2 cells at 10 uM relative to control; conditions: values are per cent of control; how it was run: as §1
SF-268 = test: Growth inhibition of human SF268 cells at 10 uM relative to control; conditions: values are per cent of control; how it was run: as §1
Malme-3M = test: Growth inhibition of human MALME-3M cells at 10 uM relative to control; conditions: values are per cent of control; how it was run: as §1
MDA-MB-468 = test: Growth inhibition of human MDA-MB-468 cells at 10 uM relative to control; conditions: values are per cent of control; how it was run: as §1
Leukemia cell = test: cells; conditions: Homo sapiens
[3] = Growth inhibition of human Hs 578T cells at 10 uM relative to control; conditions: values are per cent of control; how it was run: as §1
HCT-15 = test: Growth inhibition of human HCT15 cells at 10 uM relative to control; conditions: values are per cent of control; how it was run: as §1
cells [4] = conditions: Homo sapiens, Cancer cell lines; remark: listed apart in the source
TK-10 = test: Growth inhibition of human TK10 cells at 10 uM relative to control; conditions: values are per cent of control; how it was run: as §2
K562 = test: Growth inhibition of human K562 cells at 10 uM relative to control; conditions: values are per cent of control; how it was run: as §1
SF-539 = test: Growth inhibition of human SF539 cells at 10 uM relative to control; conditions: values are per cent of control; how it was run: as §1
NCI-H322M = test: Growth inhibition of human NCI-H322M cells at 10 uM relative to control; conditions: values are per cent of control; how it was run: as §1
KM12 = test: Growth inhibition of human KM12 cells at 10 uM relative to control; conditions: values are per cent of control; how it was run: as §1
IGROV-1 = test: Growth inhibition of human IGROV1 cells at 10 uM relative to control; conditions: values are per cent of control; how it was run: as §1
HOP-92 = test: Growth inhibition of human HOP92 cells at 10 uM relative to control; conditions: values are per cent of control; how it was run: as §1

## O=C(/C=C/c1cn(CC(=O)Nc2ccccc2)nn1)NO
HCT-116
  growth, % of control at 10 µM: 55.3%
NCI-H226
  growth, % of control at 10 µM: 94.1%
OVCAR-8
  growth, % of control at 10 µM: 51.9%
SF-295
  growth, % of control at 10 µM: 81.3%
OVCAR-4
  growth, % of control at 10 µM: 83.7%
OVCAR-5
  growth, % of control at 10 µM: 79%
A498
  growth, % of control at 10 µM: 105%
Cells [1]
  inhibition at 10 µM: 68%
Cells [2]
  inhibition at 10 µM: 89%
HCC 2998
  growth, % of control at 10 µM: 83.5%
BT-549
  growth, % of control at 10 µM: 83.6%
SNB-19
  growth, % of control at 10 µM: 105%
HT-29
  growth, % of control at 10 µM: 51.9%
MDA-MB-231
  growth, % of control at 10 µM: 104%
EKVX
  growth, % of control at 10 µM: 70.5%
ACHN
  growth, % of control at 10 µM: 113%
SW-620
  growth, % of control at 10 µM: 91.5%
SK-MEL-2
  growth, % of control at 10 µM: 51.1%
SF-268
  growth, % of control at 10 µM: 66.8%
Malme-3M
  growth, % of control at 10 µM: 21.4%
MDA-MB-468
  growth, % of control at 10 µM: 64.2%
Leukemia cell
  inhibition at 10 µM: 84%
[3]
  growth, % of control at 10 µM: 84.2%
HCT-15
  growth, % of control at 10 µM: 105%
Cells [4]
  growth percent at 10 µM: 90%
TK-10
  growth, % of control at 10 µM: 101%
K562
  growth, % of control at 10 µM: 86%
SF-539
  growth, % of control at 10 µM: 107%
NCI-H322M
  growth, % of control at 10 µM: 41.8%
KM12
  growth, % of control at 10 µM: 76%
IGROV-1
  growth, % of control at 10 µM: 86.4%
HOP-92
  growth, % of control at 10 µM: 67.8%
